Compound activity as filed in PubChem BioAssay.
HUVEC prolif 384: inhibitors of human endothelial cell proliferation; HUVEC proliferation, CellTiter-Glo luminescence, 72 h; hits give low values; actives 1.1% (n = 86,000); viability, % at 10 µM (by protocol);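 active = viability at or below 30%; inactive = viability above 30%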;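 note: 100% = median luminescence of DMSO-only cell control wells on each plate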
HCT116 bCat-KO: beta-catenin-lacking colon tumor cell growth suppression | HCT116 beta-catenin knockout viability, CellTiter-Glo, 60 h; hits give low values | viability, % at 10 µM | actives 1.5% (n = 140,000) | AID 818;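 active = viability at or under a set limit, the compound median less 4 SD, cut at about 6% in these data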;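 note: 0% = Hyamine 1622 control at 20 µM and 100% = untreated cell control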
H69AR inhibit: growth inhibitors of human H69AR lung tumor cells; viability, % at 10 µM; H69AR lung tumor viability, ATP luminescence, 72 h; hits give low values; actives 6% (n = 85,000); AID 598;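 active = viability at or below 40%; inactive = viability above 40%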;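 note: multidrug resistant small cell line overexpressing MRP-1 efflux transporter; 100% = mean luminescence of untreated control wells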
Fibroblast inh: blocks proliferation of human lung fibroblasts | LL 47 human lung fibroblast viability, ATP luminescence; hits give low values | viability, % at 10 µM | actives 1.1% (n = 85,000) | AID 719;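 active = viability at or below 50% in the single dose screen; inactive = viability above 50%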;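 note: compound exposure lasted 72 h before the ATP readout; 100% = median luminescence of untreated cell-only wells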
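Assay system: human lung fibroblast line LL 47, low passage. Input: 1,150 fibroblasts seeded per well. Times: overnight cell rest, 72 h compound treatment at 37 °C. Evaluation: % viability of median cell-only signal. Technique: luminescent ATP detection, CellTiter-Glo. Control set: cell-only wells, no compound.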
HCT116 PTEN-null: growth suppressors of cells with PTEN tumor suppressor deletion. actives 1.2% (n = 140,000). viability, % at 10 µM. HCT116 PTEN-null viability, CellTiter-Glo, 60 h; hits give low values;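 active = viability at or below a set limit, 4 SD under the median of all tested compounds, cut at about 3.7% in these data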;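 note: PTEN knockout HCT116 line with beta catenin targeted HCT116 as companion control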
Pyk2 oligo antag: blocks oligomerization of human Pyk2 in cells | Q14289 | Q293 cells, Pyk2 FERM NanoBiT luminescence; hits give low values | z-score (the deposit names both 25 µM and 10 µM) | actives 0.83% (n = 99,000);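 active = Z-score of -3 or lower, scaled per plate to the spread of control and sample wells; inactive = z-score above -3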;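 note: negative z-score means lost luminescence so less FERM oligomerization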
Target sequence (Q14289 whole entry, looked up): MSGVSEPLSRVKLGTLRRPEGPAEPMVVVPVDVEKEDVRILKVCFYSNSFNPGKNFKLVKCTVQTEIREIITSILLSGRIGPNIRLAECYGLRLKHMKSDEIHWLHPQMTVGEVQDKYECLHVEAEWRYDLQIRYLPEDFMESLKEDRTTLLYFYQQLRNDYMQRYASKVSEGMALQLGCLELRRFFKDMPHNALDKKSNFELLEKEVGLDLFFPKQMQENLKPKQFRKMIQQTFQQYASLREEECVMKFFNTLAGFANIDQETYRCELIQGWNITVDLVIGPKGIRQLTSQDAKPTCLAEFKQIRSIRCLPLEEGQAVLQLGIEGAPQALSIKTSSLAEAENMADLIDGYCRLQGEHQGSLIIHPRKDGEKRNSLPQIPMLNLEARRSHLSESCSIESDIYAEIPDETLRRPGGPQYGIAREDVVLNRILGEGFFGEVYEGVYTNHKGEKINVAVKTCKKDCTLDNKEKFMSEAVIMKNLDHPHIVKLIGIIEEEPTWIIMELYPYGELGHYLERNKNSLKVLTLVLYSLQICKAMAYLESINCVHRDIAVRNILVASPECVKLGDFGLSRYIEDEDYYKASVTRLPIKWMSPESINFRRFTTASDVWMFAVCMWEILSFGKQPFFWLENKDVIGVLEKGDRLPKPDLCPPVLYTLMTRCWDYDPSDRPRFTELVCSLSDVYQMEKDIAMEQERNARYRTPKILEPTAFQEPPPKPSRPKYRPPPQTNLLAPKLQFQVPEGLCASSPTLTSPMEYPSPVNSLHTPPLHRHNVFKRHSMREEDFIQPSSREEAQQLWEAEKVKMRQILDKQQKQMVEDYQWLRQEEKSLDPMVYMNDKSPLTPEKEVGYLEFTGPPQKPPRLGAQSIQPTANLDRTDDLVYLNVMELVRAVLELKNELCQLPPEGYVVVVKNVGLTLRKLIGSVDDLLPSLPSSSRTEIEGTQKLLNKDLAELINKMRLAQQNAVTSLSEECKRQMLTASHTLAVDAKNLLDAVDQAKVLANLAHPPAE
Numbers without * were called inactive; . = no result given. This excerpt belongs to a sample that is enriched for hits.

SMILES	HUVEC prolif 384	HCT116 bCat-KO	H69AR inhibit	Fibroblast inh	HCT116 PTEN-null	Pyk2 oligo antag
CC1=CC(C)(C)N2C(=O)C3(C(C#N)=C(N)OC4=C3C(=O)CCC4)c3c(C)c(C)cc1c32 (stereo not given)	.	87	.	.	85	-0.97
COc1cc(CN(C2CCCCC2)S(=O)(=O)c2ccc(S(=O)(=O)N(C)C3CCCCC3)cc2)cc(OC)c1OC	.	88	.	.	94	.
COC(=O)[C@@]1(Cc2ccc(F)cc2)[C@H]2c3cc(C(=O)N(C)C)n(Cc4ccccc4)c3C[C@H]2CN1C(=O)c1ccccc1	.	22	.	.	32	.
CCOc1ccc2nc(NC(=O)CN3CCC(n4nnc5cc(C(F)(F)F)ccc54)CC3)sc2c1	86	65	38*	89	64	0.44
CC1=C(C(=O)Nc2ccc([N+](=O)[O-])cc2)C(c2cccc(C(F)(F)F)c2)NC(=S)N1c1ccccc1 (stereo not given)	.	1.4*	.	.	1.9*	-0.06
[O-][n+]1onc2c1CCc1nnc(-c3ccccc3)cc1-2	105	73	35*	90	70	0.02
COc1ccc(N2CCN(c3nc(NCCc4ccc(OC)c(OC)c4)nc(OC)n3)CC2)cc1	61	30	72	71	24	-3.1*
COc1cc(C(=O)OCC(=O)Nc2c(F)c(F)c(F)c(F)c2F)cc(OC)c1OC	97	88	94	110	97	1.4
CCc1ccccc1N1CCN(S(=O)(=O)c2cc(OC)ccc2OC)CC1	81	83	90	101	84	-3.3*
Cc1ccc(NC2=C/C(=N\S(=O)(=O)c3cccs3)c3ccccc3C2=O)c(C)c1	2.9*	1.5*	2.0*	2.2*	1.3*	-3.7*
COC(=O)c1ccc(N(C(=O)c2ccco2)C(C(=O)NC2CCCC2)c2ccco2)cc1 (stereo not given)	100	80	79	96	94	-0.33
COc1ccc(-n2ncc3c(N4CCN(c5cccc(C)c5C)CC4)ncnc32)cc1	18*	.	7.1*	24*	.	.
c1ccc(CCn2nnnc2C(c2cccnc2)N2CCN(c3nc4ccccc4s3)CC2)cc1 (stereo not given)	79	26	96	101	25	-3*
COc1ccc(-c2csc(NC(=O)Cn3nc(C)cc3C)n2)cc1	94	95	100	97	96	-0.19
CCCSc1ccc2nc(NC(=O)OC)[nH]c2c1	45	9	20*	53	12	.
CN(C)CCCN(C(=O)c1sc2ccccc2c1Cl)c1nc2ccc(F)cc2s1	.	102	.	.	98	.
CCCCCC(=O)NNC(=O)c1ccc(-c2ccccc2)cc1	.	106	.	.	101	0.45
CCCCN(C)S(=O)(=O)c1ccc(C(=O)N=c2sc3cc(NC(C)=O)ccc3n2C)cc1	.	83	.	.	62	.
O=C(CSCc1ccccc1)N1CCN(Cc2ccc3c(c2)OCO3)CC1	85	81	98	99	98	-0.47
CC(C)C1N=C(c2ccc3c(c2)OCO3)CC(c2ccccc2O)N1 (stereo not given)	59	5.8*	2.1*	56	8	-0.98
CCSC1=C(C#N)C(c2ccccc2OC)CC(=O)N1 (stereo not given)	113	92	87	98	94	.
COc1cccc(-c2noc(N)c2C#N)c1	100	91	28*	97	96	-0.3
Clc1ccc(C2C3=C(Nc4ncnn42)c2ccccc2CC3)cc1 (stereo not given)	51	39	13*	85	38	.
COc1ccc(-n2c(=S)[nH]c3cc(C(=O)NCCCN4CCCC4=O)ccc3c2=O)cc1	92	5.2*	98	93	13	0.21
CC12CCC(C(=O)Nc3ccccc3Cl)(C(Br)C1=O)C2(C)C (stereo not given)	.	88	.	.	90	.
SMILES	HUVEC prolif 384	HCT116 bCat-KO	H69AR inhibit	Fibroblast inh	HCT116 PTEN-null	Pyk2 oligo antag
O=C(COc1ccccc1)N1CCN(c2ncnc3c2cnn3-c2ccccc2)CC1	115	85	40*	96	83	-0.51
Cc1ccc(NC(=O)CSc2nc(-c3ccco3)cc(C(F)(F)F)n2)cc1C	48	29	22*	72	26	-0.72
C=CCOn1c(C)c(C(C)=O)c2c3no[n+]([O-])c3ccc21	74	88	29*	88	90	-0.72
O=Cc1ccc2noc(-c3ccc(Cl)cc3)c2c1	81	31	39*	105	23	0.18
O=S(=O)(c1ccc(S(=O)(=O)N(Cc2ccco2)Cc2ccccc2Cl)cc1)N1CCCC1	65	91	79	90	103	0.21
CCCCCCCCn1c(N2CCN(c3cccc(Cl)c3)CC2)nc2c1c(=O)[nH]c(=O)n2C	77	69	49	86	70	-0.02
CCN1CCN(Cc2ccc(OCc3ccccc3)cc2)CC1	85	1.0*	88	93	1.2*	0.9
CN(CCO)c1nc(N)c2c(N)nc3c(c2c1C#N)CC(=O)N3C1CCCC1	71	33	31*	94	43	.
CCN(CC)CC(=O)Nc1ccc2c(c1)N(C(=O)CN(CC)CC)c1ccccc1CC2	89	90	82	91	92	-0.29
CC1CN(S(=O)(=O)c2cccc(C(=O)Nc3ccc4c(c3)CCC4)c2)CC(C)O1 (stereo not given)	.	52	.	.	64	.
CCCCN(Cc1ccco1)C(=O)c1cc2c(=O)[nH]c3ccc(C)cc3c2s1	4.4*	51	28*	62	41	.
Cc1onc(-c2ccccc2)c1C(=O)N/N=C/C(Br)=C/c1ccccc1	.	3.6*	.	.	2.9*	.
CCCc1cc(=O)[nH]c(SCC)n1	90	89	.	97	105	-0.66
CCN1CCN(c2ccc(NC(=O)CCc3c(C)nc4c(-c5ccccc5)c(C)nn4c3C)cc2)CC1	.	0.9*	.	.	1.9*	.
O=S(=O)(NCCc1ccccn1)c1ccc(F)c(F)c1	105	91	99	104	102	-0.2
O=c1[nH]c(=O)n(Cc2ccccc2)c2nc(-c3ccc(Oc4ccc(F)cc4)c([N+](=O)[O-])c3)n(CCO)c12	.	0.8*	.	.	1.1*	.
COc1ccccc1Nc1ncnc2nc[nH]c12	.	102	.	.	93	-0.32
CCOc1cc2c3c(c1)C1(Nc4ccccc4S1)C(=O)N3C(C)(C)CC2C (stereo not given)	84	64	47	90	64	-0.31
O=S(=O)(CCN(CCS(=O)(=O)C(F)(F)F)CC1CCCO1)C(F)(F)F (stereo not given)	93	1.6*	98	44*	1.5*	-0.19
COc1ccccc1C(O)(C(=O)NN(C)c1ccccc1)c1ccccc1OC	.	90	.	.	81	.
Oc1ccc(Br)cc1-c1cc(-c2ccccc2)n[nH]1	27*	13	6.3*	71	19	-0.84
CCOC(=O)/C(=C\c1cccnc1)C(=O)c1cc(C(C)=O)c(Nc2ccccc2)s1	4.1*	2.2*	1.8*	19*	2.2*	-2.1
Fc1cccc(NC(=S)NCCN2CCOCC2)c1	.	100	.	.	97	.
COc1ccccc1NC(=O)N1CCC(c2nc3cc(C)c(C)cc3[nH]2)CC1	37	16	27*	48*	14	0.2
